Test results published in paper PMC8220551 (International Journal of Pharmaceutics: X, 2021).

Experiment: Permeation study in Kerski diffusion cells with PermeaPad biomimetic barrier
Format: in vitro ADME
Conditions: in the investigated time interval (up to 60 min), pH 7.4, 37 °C
Outline: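 Drug-loaded minitablets, composite films or solutions (0.2 mg per 0.64 cm2) placed in donor; composites applied to buffer-moistened membrane. Acceptor: 10 mM dipotassium hydrogen phosphate, pH 7.4, stirred 350 rpm, 37 °C. Samples at 5, 10, 15, 20, 25, 30, 40, 50, 60 min with medium replacement. Quantified by HPLC with fluorescence detection (excitation 278 nm); mean ± SD, n = 3.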

cumulative drug concentration permeated: ~2.6 μg/cm^2
SMILES: NC(=O)CC[C@@H]1NC(=O)[C@H](Cc2ccccc2)NC(=O)[C@H](Cc2ccc(O)cc2)NC(=O)CCSSC[C@@H](C(=O)N2CCC[C@H]2C(=O)N[C@H](CCCN=C(N)N)C(=O)NCC(N)=O)NC(=O)[C@H](CC(N)=O)NC1=O [DDAVP, 1-desamino-8-D-arginin-vasopressin]
